Source: ChEMBL document CHEMBL4368897, “Using 2-aminobenzimidazole derivatives to inhibit Mycobacterium smegmatis biofilm formation” (Medchemcomm, 2019)
Values after ≈ are worked out from the molar mass of the structure shown.

How the values were obtained:
[1] = system: Mycolicibacterium smegmatis; experiment: Potentiation of ampicillin-induced antimicrobial activity against Mycobacterium smegmatis str. MC2 155 ATCC 700084 assessed as fold reduction in ampicillin MIC at 20 uM incubated for 48 hrs by broth microdilution method; type: functional
[2] = system: Mycolicibacterium smegmatis; experiment: Antimicrobial activity against Mycobacterium smegmatis str. MC2 155 ATCC 700084 assessed as inhibition of planktonic bacteria growth incubated for 48 hrs by broth microdilution method; type: organism-based
How it was run: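 48 h preculture in 7H9 (ADC, 0.5% Tween 80) used to inoculate fresh 7H9 at 5 × 10^5 CFU mL-1 (OD600 0.006). Compounds added from 100 mM DMSO-d6 stocks and twofold serially diluted. Incubated stationary at 37 °C for 48 h, then 6 h more with alamarBlue. MIC = lowest concentration without visible growth. Duplicate, at least two separate runs.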

[3] = system: Mycolicibacterium smegmatis; experiment: Antibiofilm activity against Mycobacterium smegmatis str. MC2 155 ATCC 700084 assessed as inhibition of biofilm formation incubated for 48 hrs by crystal violet reporter assay; type: functional, organism-based; conditions: for IC50: Mycolicibacterium smegmatis, MC2 155 ATCC 700084, 48 h
How it was run: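 48 h culture subcultured to 0.01 in M9 minimal salts medium containing compound. Incubated in PVC plates, stationary, 37 °C, 48 hr. Wells washed with water, stained 30 min with 0.1% crystal violet, and eluted with 95% ethanol for 10 min. OD540 read; % inhibition taken versus untreated wells. Duplicate wells, at least two separate runs.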

[4] = system: Mycolicibacterium smegmatis; experiment: Potentiation of cefotaxime-induced antimicrobial activity against Mycobacterium smegmatis str. MC2 155 ATCC 700084 assessed as fold reduction in cefotaxime MIC at 20 uM incubated for 48 hrs by broth microdilution method; type: functional

CCCCCc1ccc(C(=O)Nc2ccc3c(c2)nc(N)n3CCCc2ccc(Cl)cc2)cc1
fold change (FC) [1]: 4
MIC [2]: 120 µM (≈ 57 µg/mL)
IC50 [3]: 6.4 µM
fold change (FC) [4]: 8

CCCCCCCCCn1c(N)nc2cc(NC(=O)c3ccc(CCCCC)cc3)ccc21
MIC [2]: 200 µM (≈ 89.7 µg/mL)
IC50 [3]: 23.2 µM

CCCCCc1ccc(C(=O)Nc2ccc3c(c2)nc(N)n3CCCC)cc1
MIC [2]: > 200 µM
IC50 [3]: 22.4 µM

CCCCCc1ccc(C(=O)Nc2ccc3[nH]c(N)nc3c2)cc1
MIC [2]: 150 µM (≈ 48.4 µg/mL)
IC50 [3]: 13.6 µM

CCCCCc1ccc(C(=O)Nc2ccc3c(c2)nc(N)n3CCCc2ccc(Br)cc2)cc1
fold change (FC) [1]: 4
MIC [2]: 100 µM (≈ 51.9 µg/mL)
IC50 [3]: 6.2 µM
fold change (FC) [4]: 16

CCCCCc1ccc(C(=O)Nc2ccc3c(c2)nc(N)n3CCc2ccccc2OC)cc1
MIC [2]: 120 µM (≈ 54.8 µg/mL)
IC50 [3]: 11.3 µM

Nc1nc2cc(C(=O)Nc3ccc(Cl)c(Cl)c3)ccc2n1CCCc1ccccc1
MIC [2]: 200 µM (≈ 87.9 µg/mL)
IC50 [3]: 8.6 µM

CCCCCc1ccc(C(=O)Nc2ccc3c(c2)nc(N)n3CCc2cccc(OC)c2)cc1
MIC [2]: 200 µM (≈ 91.3 µg/mL)
IC50 [3]: 12.5 µM

CCCCCc1ccc(C(=O)Nc2ccc3c(c2)nc(N)n3Cc2ccc(OC)cc2)cc1
MIC [2]: > 200 µM
IC50 [3]: 12.5 µM

CCCCCc1ccc(C(=O)Nc2ccc3c(c2)nc(N)n3CCCc2ccc(OC)cc2)cc1
fold change (FC) [1]: 4
MIC [2]: 100 µM (≈ 47.1 µg/mL)
IC50 [3]: 4.3 µM
fold change (FC) [4]: 16

CCCCCc1ccc(C(=O)Nc2ccc3c(c2)nc(N)n3CCCc2ccccc2Br)cc1
MIC [2]: 120 µM (≈ 62.3 µg/mL)
IC50 [3]: 10.5 µM

CCCCCc1ccc(C(=O)Nc2ccc3c(c2)nc(N)n3CCCc2cccc(Br)c2)cc1
MIC [2]: 100 µM (≈ 51.9 µg/mL)
IC50 [3]: 9.2 µM

CCCCCc1ccc(C(=O)Nc2ccc3c(c2)nc(N)n3CCCc2ccccc2)cc1
fold change (FC) [1]: 16
MIC [2]: 60 µM (≈ 26.4 µg/mL)
MBIC50 [3]: 8 µM
IC50 [3]: 3.5 µM
fold change (FC) [4]: 128

Nc1nc2cc(NC(=O)c3cc(Cl)cc(Cl)c3)ccc2n1CCCc1ccccc1
MIC [2]: 200 µM (≈ 87.9 µg/mL)
IC50 [3]: 9.4 µM

Nc1nc2cc(NC(=O)Nc3ccc(Cl)c(Cl)c3)ccc2n1CCCc1ccccc1
fold change (FC) [1]: 2
MIC [2]: 100 µM (≈ 45.4 µg/mL)
IC50 [3]: 2.6 µM
fold change (FC) [4]: 2

CCCCCc1ccc(C(=O)Nc2ccc3c(c2)nc(N)n3CCCc2ccc(F)cc2)cc1
fold change (FC) [1]: 4
MIC [2]: 120 µM (≈ 55 µg/mL)
IC50 [3]: 3.6 µM
fold change (FC) [4]: 64

Nc1nc2cc(NC(=O)c3ccc(Cl)c(Cl)c3)ccc2n1CCCc1ccccc1
MIC [2]: 200 µM (≈ 87.9 µg/mL)
IC50 [3]: 8.8 µM

CCCCCc1ccc(C(=O)Nc2ccc3c(c2)nc(N)n3CCc2ccccc2)cc1
MIC [2]: 100 µM (≈ 42.7 µg/mL)
IC50 [3]: 5.4 µM

CCCCCc1ccc(C(=O)Nc2ccc3c(c2)nc(N)n3Cc2ccccc2)cc1
MIC [2]: 100 µM (≈ 41.3 µg/mL)
IC50 [3]: 12.2 µM

CCCCCc1ccc(C(=O)Nc2ccc3c(c2)nc(N)n3CCCCc2ccccc2)cc1
MIC [2]: 100 µM (≈ 45.5 µg/mL)
IC50 [3]: 4.3 µM

CCCCCc1ccc(C(=O)Nc2ccc3c(c2)nc(N)n3CCc2ccc(OC)cc2)cc1
MIC [2]: 120 µM (≈ 54.8 µg/mL)
IC50 [3]: 8.8 µM

CCCCCCn1c(N)nc2cc(NC(=O)c3ccc(CCCCC)cc3)ccc21
MIC [2]: > 200 µM
IC50 [3]: 25.6 µM
